We go through 31 compounds from ChEMBL document CHEMBL4017517, “Small Molecule Inhibitors Simultaneously Targeting Cancer Metabolism and Epigenetics: Discovery of Novel Nicotinamide Phosphoribosyltransferase (NAMPT) and Histone Deacetylase (HDAC) Dual Inhibitors” (J Med Chem, 2017).

Assay [1] relates to MDA-MB-231. Nature of the assay: cells. In kind it is functional, cell-based. To be noted: Homo sapiens, MDA-MB-231, 72 h.
For assay [2], the target named is Nicotinamide phosphoribosyltransferase (Homo sapiens, UniProt P43490). Nature of the assay: Inhibition of human recombinant NAMPT using NAM as substrate preincubated for 5 mins followed by substrate addition measured after 15 mins by fluorescence assay.
Nicotinamide phosphoribosyltransferase, sequence (P43490 whole entry, the tested form may be a part): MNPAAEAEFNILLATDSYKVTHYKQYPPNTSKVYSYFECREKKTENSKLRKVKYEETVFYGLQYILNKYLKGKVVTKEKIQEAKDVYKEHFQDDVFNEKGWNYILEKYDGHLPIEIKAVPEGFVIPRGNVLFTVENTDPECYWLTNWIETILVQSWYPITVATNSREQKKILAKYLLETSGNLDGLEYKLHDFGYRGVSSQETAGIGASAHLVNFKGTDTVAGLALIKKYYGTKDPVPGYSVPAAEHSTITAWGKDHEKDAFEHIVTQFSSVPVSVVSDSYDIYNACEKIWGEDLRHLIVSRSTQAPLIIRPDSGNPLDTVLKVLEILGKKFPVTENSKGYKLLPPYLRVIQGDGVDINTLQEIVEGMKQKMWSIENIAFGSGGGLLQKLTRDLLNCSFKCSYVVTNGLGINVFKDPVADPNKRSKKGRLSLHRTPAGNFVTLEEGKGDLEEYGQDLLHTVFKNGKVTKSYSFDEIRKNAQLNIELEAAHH
The target in assay [3] is Histone deacetylase 1 (Homo sapiens, UniProt Q13547). Kind of assay: Inhibition of human recombinant HDAC1 (1 to 482 residues) expressed in Baculovirus using Ac-Leu-Gly-Lys(Ac)-AMC as substrate preincubated for 5 mins followed by substrate addition measured after 30 mins by fluorescence assay.
Histone deacetylase 1, sequence (Q13547 whole entry, the tested form may be a part): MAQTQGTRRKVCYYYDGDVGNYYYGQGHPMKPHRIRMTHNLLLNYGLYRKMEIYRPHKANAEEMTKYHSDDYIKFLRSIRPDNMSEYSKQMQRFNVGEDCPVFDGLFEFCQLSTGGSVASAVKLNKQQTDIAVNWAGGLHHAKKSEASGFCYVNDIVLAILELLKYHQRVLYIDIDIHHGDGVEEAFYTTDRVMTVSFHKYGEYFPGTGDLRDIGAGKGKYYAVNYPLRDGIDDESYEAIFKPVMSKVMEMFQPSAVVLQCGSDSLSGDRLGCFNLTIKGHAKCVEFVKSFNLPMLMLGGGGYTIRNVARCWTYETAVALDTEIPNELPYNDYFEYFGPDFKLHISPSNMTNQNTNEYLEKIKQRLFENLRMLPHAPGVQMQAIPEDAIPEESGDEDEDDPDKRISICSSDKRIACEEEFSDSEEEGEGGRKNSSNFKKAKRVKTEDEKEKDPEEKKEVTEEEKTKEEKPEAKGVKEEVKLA
Assay [4] relates to HepG2. Kind of assay: cells. In kind it is functional, cell-based. Particulars: Homo sapiens, HepG2, 72 h.
For assay [5], the system named is HCT-116. Kind of assay: cells. In kind it is functional, cell-based. To be noted: Homo sapiens, HCT-116, 72 h.
Assay [6] concerns HCT-116. Nature of the assay: Induction of apoptosis in human HCT116 cells assessed as early apoptotic cells at 5 uM after 72 hrs by Annexin V-FITC/propidium iodide staining-based flow cytometric analysis (reference value: 7.82%). The class given is functional. The gist of the method:
(§1)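 HCT116 cells seeded at 5×10^5 cells/mL in six-well plates, treated at 5 μM for 72 h alongside vehicle. Cells trypsinized, washed twice in cold PBS, and resuspended in 1× binding buffer. Stained with annexin V-FITC 15 min at room temperature, then PI 15 min in dark, then flow cytometry.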
In general terms: Flow cytometry measures light scatter and fluorescence of single cells or particles in a stream.

The subject of assay [7] is HCT-116. Nature of the assay: Induction of apoptosis in human HCT116 cells assessed as late apoptotic cells at 5 uM after 72 hrs by Annexin V-FITC/propidium iodide staining-based flow cytometric analysis (reference value: 3.33%). The class given is functional. In short, it runs like this:
as §1

The test system of assay [8] is HCT-116. Kind of assay: Induction of apoptosis in human HCT116 cells assessed as necrotic cells at 5 uM after 72 hrs by Annexin V-FITC/propidium iodide staining-based flow cytometric analysis (reference value: 1.25%). The class given is functional. In short, it runs like this: as §1

A word on the IC50: it is the concentration that inhibits the measured activity by half. In the case of `Nc1ccccc1NC(=O)c1ccc(NC(=S)NCc2nc3ccccc3[nH]2)cc1`, the IC50 in assay [1] was above 100 µM; in assay [2] it was above 2000 nM; in assay [3] it was 46 nM; in assay [4], 31 µM; in assay [5] it was 22 µM.

As to `Nc1ccccc1NC(=O)c1ccc(NC(=S)NCc2ccc(Cl)nc2)cc1`, the IC50 is 42 µM in assay [1]; above 2000 nM in assay [2]; 250 nM in assay [3]; 19 µM in assay [4]; 6.1 µM in assay [5].

Turning to `CC(C)(C)OC(=O)Nc1ccc(CNC(=O)Nc2ccc(C(=O)Nc3ccccc3N)cc2)cn1`, the IC50 in assay [1] was above 100 µM; in assay [2] it was above 2000 nM; in assay [3], 3300 nM; in assay [4], 100 µM; in assay [5] it was 100 µM.

Regarding `Nc1ccccc1NC(=O)c1ccc(CNC(=O)c2ccc3cn[nH]c3c2)cc1`, the IC50 was 98 µM in assay [1]; above 2000 nM in assay [2]; 240 nM in assay [3]; 23 µM in assay [4]; 18 µM in assay [5].

With `Nc1ccccc1NC(=O)c1ccc(NC(=S)NCc2cncc(Br)c2)cc1`, the IC50 in assay [1] is 39 µM; in assay [2], above 2000 nM; in assay [3], 350 nM; in assay [4] it was 7.5 µM; in assay [5] it was 9.2 µM.

`Nc1ccccc1NC(=O)c1ccc(CCn2cc(-c3cccnc3)nn2)cc1`: the IC50 stood at 41 µM in assay [1]; 190 nM in assay [2]; 180 nM in assay [3]; 3.2 µM in assay [4]; 5.5 µM in assay [5].

Turning to `Nc1ccccc1NC(=O)c1ccc(NC(=S)NCc2ccc(F)nc2)cc1`, the IC50 in assay [1] was 81 µM; in assay [2], above 2000 nM; in assay [3], 370 nM; in assay [4], 5.2 µM; in assay [5], 10 µM.

As to `CC(=O)Nc1ccc(C(=O)Nc2ccccc2N)cc1` [TACEDINALINE], the IC50 in assay [2] was above 2000 nM; in assay [4], 10 µM; in assay [5], 10 µM. Also, the Activity in assay [6] came to 10.81%; in assay [7], 20.75%; in assay [8], 3.71%.

As for `Nc1ccccc1NC(=O)c1ccc(CNC(=O)c2cc3cnccc3[nH]2)cc1`, the concentration for half-maximal inhibition (IC50) in assay [1] is 48 µM; in assay [2], above 2000 nM; in assay [3] it was 84 nM; in assay [4], 1.7 µM; in assay [5] it was 4 µM.

In the case of `Nc1ccccc1NC(=O)c1ccc(CNC(=O)c2cc3ccncc3[nH]2)cc1`, the IC50 in assay [1] is 41 µM; in assay [2], above 2000 nM; in assay [3], 71 nM; in assay [4], 4.7 µM; in assay [5], 3.3 µM.

Regarding `Nc1ccccc1NC(=O)c1ccc(NC(=O)NCc2cccnc2)cc1`, the IC50 in assay [1] is above 100 µM; in assay [2], 550 nM; in assay [3] it was 220 nM; in assay [4] it was 5.1 µM; in assay [5], 9.4 µM.

In the case of `Cc1ccc(CNC(=S)Nc2ccc(C(=O)Nc3ccccc3N)cc2)cn1`, the 50% inhibitory concentration (IC50) in assay [1] was 63 µM; in assay [2], above 2000 nM; in assay [3], 260 nM; in assay [4] it was 11 µM; in assay [5], 11 µM.

`Nc1ccccc1NC(=O)c1ccc(NC(=S)NCc2cncc(F)c2)cc1`: the IC50 in assay [1] was 85 µM; in assay [2] it was above 2000 nM; in assay [3], 440 nM; in assay [4], 13 µM; in assay [5] it was 15 µM.

Take `Nc1ccccc1NC(=O)c1ccc(NC(=O)/C(Cl)=C(\Cl)c2cccnc2)cc1`: the IC50 in assay [1] is 13 µM; in assay [2], above 2000 nM; in assay [3] it was 670 nM; in assay [4] it was 0.56 µM; in assay [5], 2.4 µM.

As for `Nc1ccccc1NC(=O)c1ccc(NC(=S)NCc2ccc(F)cc2)cc1`, the half-maximal inhibitory concentration (IC50) in assay [1] is above 100 µM; in assay [2] it was above 2000 nM; in assay [3] it was 300 nM; in assay [4], 8.8 µM; in assay [5], 15 µM.

As to `Nc1ccccc1NC(=O)c1ccc(CNC(=O)c2ccc3cncn3c2)cc1`, the IC50 in assay [1] was 54 µM; in assay [2] it was above 2000 nM; in assay [3] it was 93 nM; in assay [4], 3.4 µM; in assay [5], 7.4 µM.

For the compound `Nc1ccccc1NC(=O)c1ccc(CNC(=O)c2cc3cccnc3[nH]2)cc1`, the IC50 in assay [1] is above 100 µM; in assay [2] it was above 2000 nM; in assay [3], 33 nM; in assay [4], 6.1 µM; in assay [5] it was 10 µM.

For `Nc1ccccc1NC(=O)c1ccc(Cn2cc(-c3ccc(NC(=O)NCc4cccnc4)cc3)nn2)cc1`, the IC50 in assay [1] is above 100 µM; in assay [2], 18 nM; in assay [3], 41 nM; in assay [4], 8.1 µM; in assay [5], above 100 µM.

For the compound `Nc1ccccc1NC(=O)c1ccc(NC(=S)NCc2ccc3c(c2)OCO3)cc1`, the IC50 in assay [1] was above 100 µM; in assay [2] it was above 2000 nM; in assay [3] it was 100 nM; in assay [4] it was 5.1 µM; in assay [5] it was 8.4 µM.

Turning to `Nc1cccc(CNC(=S)Nc2ccc(C(=O)Nc3ccccc3N)cc2)c1`, the IC50 in assay [1] is above 100 µM; in assay [2], above 2000 nM; in assay [3] it was 220 nM; in assay [4] it was 3.3 µM; in assay [5] it was 2.8 µM.

As for `Nc1ccccc1NC(=O)c1ccc(NC(=O)/C=C/c2cccnc2)cc1`, the concentration for half-maximal inhibition (IC50) in assay [1] was above 100 µM; in assay [2], 230 nM; in assay [3] it was 620 nM; in assay [4], 2.7 µM; in assay [5], 48 µM.

Take `Nc1ccc(CNC(=O)Nc2ccc(C(=O)Nc3ccccc3N)cc2)cn1`: the concentration for half-maximal inhibition (IC50) in assay [1] was above 100 µM; in assay [2], above 2000 nM; in assay [3], 330 nM; in assay [4] it was 3.1 µM; in assay [5] it was 7.3 µM.

On to `O=S(=O)(c1ccc(NC(=S)NCc2cccnc2)cc1)N1CCCCC1`, for which the IC50 is above 10000 nM in assay [3], 5.3 µM in assay [4] and 41 µM in assay [5]. Further, the values for the Activity in assay [6], in assay [7] and in assay [8] were 29.11%, 11.4% and 1.62%, respectively.

Consider `Nc1ccccc1NC(=O)c1ccc(CNC(=O)c2ccn3ccnc3c2)cc1`, for which the half-maximal inhibitory concentration (IC50) in assay [1] is 46 µM; in assay [2] it was above 2000 nM; in assay [3], 87 nM; in assay [4], 5.5 µM; in assay [5], 1.8 µM.

Take `Nc1ccccc1NC(=O)c1ccc(NC(=O)NCc2ccc(Cl)nc2)cc1`: the IC50 in assay [1] is 34 µM; in assay [2] it was above 2000 nM; in assay [3] it was 21 nM; in assay [4] it was 2.4 µM; in assay [5] it was 5.2 µM.

In the case of `Nc1ccc(CNC(=S)Nc2ccc(C(=O)Nc3ccccc3N)cc2)cn1`, the IC50 was above 100 µM in assay [1]; above 2000 nM in assay [2]; 200 nM in assay [3]; 14 µM in assay [4]; 27 µM in assay [5].

`Nc1ccccc1NC(=O)c1ccc(NC(=S)NCc2ccccc2F)cc1`: the IC50 in assay [1] is above 100 µM; in assay [2] it was above 2000 nM; in assay [3], 300 nM; in assay [4] it was 5.4 µM; in assay [5] it was 6.3 µM.

Consider `Nc1ccccc1NC(=O)c1ccc(NC(=S)NCc2cccc(Cl)c2)cc1`, for which the IC50 in assay [1] is 92 µM; in assay [2], above 2000 nM; in assay [3], 180 nM; in assay [4] it was 2.6 µM; in assay [5], 5.9 µM.

For the compound `Nc1ccccc1NC(=O)c1ccc(CNC(=O)c2cc3cnccc3s2)cc1`, the half-maximal inhibitory concentration (IC50) in assay [1] was 40 µM; in assay [2], above 2000 nM; in assay [3] it was 83 nM; in assay [4], 0.38 µM; in assay [5], 3 µM.

As to `Nc1ccccc1NC(=O)c1ccc(NC(=O)NCc2ccc(F)nc2)cc1`, the IC50 in assay [1] was 91 µM; in assay [2], above 2000 nM; in assay [3], 280 nM; in assay [4] it was 13 µM; in assay [5] it was 14 µM.

With `Nc1ccccc1NC(=O)c1ccc(NC(=S)NCc2cccc(F)c2)cc1`, the IC50 was 74 µM in assay [1]; above 2000 nM in assay [2]; 170 nM in assay [3]; 2.9 µM in assay [4]; 5.9 µM in assay [5].
